The target of experiment [1] is T1, Farnesyl diphosphate synthase (Trypanosoma cruzi, UniProt Q8WS26).
T1 sequence (Q8WS26 whole entry): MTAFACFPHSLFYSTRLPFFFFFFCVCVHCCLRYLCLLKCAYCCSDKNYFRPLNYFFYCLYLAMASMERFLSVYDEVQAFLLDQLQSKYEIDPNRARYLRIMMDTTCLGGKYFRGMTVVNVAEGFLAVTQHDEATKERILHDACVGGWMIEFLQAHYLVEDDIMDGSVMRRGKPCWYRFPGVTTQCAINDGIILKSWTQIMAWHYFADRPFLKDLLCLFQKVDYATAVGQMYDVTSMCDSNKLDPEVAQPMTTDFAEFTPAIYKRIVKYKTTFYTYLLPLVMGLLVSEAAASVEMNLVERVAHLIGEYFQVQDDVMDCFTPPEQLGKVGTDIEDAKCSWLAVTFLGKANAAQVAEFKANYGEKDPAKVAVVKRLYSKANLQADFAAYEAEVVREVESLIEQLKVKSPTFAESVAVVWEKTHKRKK
Kind of experiment: Inhibition of Trypanosoma cruzi FPPS. Put shortly:
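Recombinant TcFPPS (10–20 ng) started into prewarmed buffer of 10 mM Hepes pH 7.4, 5 mM MgCl2, 2 mM DTT, 100 μM [4-14C]IPP, 100 μM DMAPP; 30 min at 37 °C; quenched with HCl, then alkalinised; hexane-extracted product counted by scintillation.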

The test system of experiment [2] is Trypanosoma cruzi. Kind of experiment: Growth inhibition of Trypanosoma cruzi amastigotes in rat L6E9 cells. The format is functional, organism-based.
Experiment [3] concerns the target T2, Farnesyl diphosphate synthase (Toxoplasma gondii, UniProt Q197X6).
T2 sequence (Q197X6 whole entry): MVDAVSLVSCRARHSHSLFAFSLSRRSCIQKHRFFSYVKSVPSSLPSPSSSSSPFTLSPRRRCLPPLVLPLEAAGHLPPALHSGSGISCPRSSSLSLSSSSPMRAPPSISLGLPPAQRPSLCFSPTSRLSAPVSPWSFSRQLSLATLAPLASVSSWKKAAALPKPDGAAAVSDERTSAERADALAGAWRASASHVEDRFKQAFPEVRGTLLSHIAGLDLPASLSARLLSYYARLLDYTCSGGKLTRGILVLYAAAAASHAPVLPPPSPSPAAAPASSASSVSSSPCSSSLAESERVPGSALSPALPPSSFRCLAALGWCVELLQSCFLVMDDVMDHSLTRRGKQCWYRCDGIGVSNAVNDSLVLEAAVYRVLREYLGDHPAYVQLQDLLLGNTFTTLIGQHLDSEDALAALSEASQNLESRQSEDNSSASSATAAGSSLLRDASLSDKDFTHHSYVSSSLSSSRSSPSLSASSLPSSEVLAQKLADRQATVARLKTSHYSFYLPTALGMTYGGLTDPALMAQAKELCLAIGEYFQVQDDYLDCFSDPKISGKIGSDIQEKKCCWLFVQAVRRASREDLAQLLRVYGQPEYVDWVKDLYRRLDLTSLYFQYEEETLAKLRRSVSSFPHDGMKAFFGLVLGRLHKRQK
Kind of experiment: Inhibition of Toxoplasma gondii FPPS. Put shortly:
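Recombinant TgFPPS (10–20 ng) started into prewarmed buffer of 10 mM Hepes pH 7.4, 1 mM MgCl2, 2 mM DTT, 100 μM [4-14C]IPP, 100 μM DMAPP; 30 min at 37 °C; quenched with HCl, then alkalinised; hexane-extracted product counted by scintillation.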

Another experiment deals with Toxoplasma gondii. Kind of experiment: Growth inhibition of Toxoplasma gondii tachyzoites in HFF cells. It counts as functional, organism-based.
The subject of experiment [4] is Trypanosoma cruzi. Kind of experiment: Growth inhibition of Trypanosoma cruzi amastigotes in rat L6E9 cells at 10 uM. It counts as functional. As to conditions: read-out: GI.

The structures appear in SMILES notation. Some results are limits rather than exact numbers.

The IC50 is the midpoint of a concentration-inhibition curve. A higher IC50 goes with lower potency. Consider `CCCCCCNCC(P(=O)(O)O)P(=O)(O)O`, for which the IC50 in experiment [1] is 0.49 µM; in the experiment with Trypanosoma cruzi [2], 0.84 µM; in experiment [3] it was 0.137 µM; in the experiment with Toxoplasma gondii, 9.37 µM.

In the case of `CCC(C)NCC(P(=O)(O)O)P(=O)(O)O` (stereo not drawn), the IC50 is 0.944 µM in experiment [1], over 50 µM in the experiment on Trypanosoma cruzi [2], 0.112 µM in experiment [3] and over 100 µM with Toxoplasma gondii.

With `CC(C)(C)NCC(P(=O)(O)O)P(=O)(O)O`, the IC50 in experiment [1] stood at 1.21 µM; in the experiment on Trypanosoma cruzi [2], 10 µM; in experiment [3], 0.286 µM; in the experiment with Toxoplasma gondii it was 42.8 µM.

For `O=P(O)(O)C(CNN1CCCCC1)P(=O)(O)O`, the IC50 is 0.287 µM in experiment [1], 6.1 µM in the experiment with Trypanosoma cruzi [2], 0.165 µM in experiment [3] and 70.6 µM in the experiment on Toxoplasma gondii.

For the compound `N#CSCCOc1ccc(Oc2ccccc2)cc1`, it took 12 µM to reach half-maximal inhibition in the experiment with Trypanosoma cruzi [2] (IC50).

Take `O=P(O)(O)C(CNN1CCCC1)P(=O)(O)O`: the IC50 is 0.76 µM in experiment [1], 14 µM in the experiment with Trypanosoma cruzi [2], 0.361 µM in experiment [3] and 13.3 µM in the experiment with Toxoplasma gondii.

In the case of `CC(C)CCNCC(P(=O)(O)O)P(=O)(O)O`, the IC50 in experiment [1] is 0.42 µM; in the experiment on Trypanosoma cruzi [2], 10 µM; in experiment [3], 0.275 µM; in the experiment on Toxoplasma gondii it was 36.9 µM.

As to `CCCCCNCC(P(=O)(O)O)P(=O)(O)O`, the IC50 in experiment [1] was 1.84 µM; in the experiment with Trypanosoma cruzi [2], 0.54 µM; in experiment [3] it was 0.08 µM; with Toxoplasma gondii, over 50 µM.

On to `CCCCNCC(P(=O)(O)O)P(=O)(O)O`, for which the half-inhibitory concentration (IC50) in experiment [1] came out at 2.28 µM; in the experiment on Trypanosoma cruzi [2], 4.8 µM; in experiment [3], 0.206 µM; with Toxoplasma gondii, 48.7 µM.

Turning to `O=P(O)(O)C(CNC1CCCCC1)P(=O)(O)O`, the IC50 worked out at 0.013 µM in experiment [1], 0.337 µM in experiment [3] and 57.3 µM with Toxoplasma gondii. For the same compound, the inhibition of growth at 10 µM with Trypanosoma cruzi [4] worked out at 36.3%.

For `CCCCCCC(O)(P(=O)(O)O)P(=O)(O)O`, the IC50 in the experiment with Trypanosoma cruzi [2] was 18 µM.

For `CC(C)CNCC(P(=O)(O)O)P(=O)(O)O`, the half-inhibitory concentration (IC50) was 0.515 µM in experiment [1], over 50 µM with Trypanosoma cruzi [2], 0.181 µM in experiment [3] and 74.5 µM in the experiment with Toxoplasma gondii.

As to `CCCCCCCNCC(P(=O)(O)O)P(=O)(O)O`, the IC50 in experiment [1] was 0.058 µM; in the experiment with Trypanosoma cruzi [2] it was 10 µM; in experiment [3], 0.095 µM; in the experiment with Toxoplasma gondii it was over 50 µM.

As for `CCCCCCCCNCC(P(=O)(O)O)P(=O)(O)O`, the IC50 in experiment [1] amounted to 1.01 µM; in the experiment on Trypanosoma cruzi [2], 4.1 µM; in experiment [3], 0.087 µM; with Toxoplasma gondii, 2.6 µM.

In the case of `CCCNCC(P(=O)(O)O)P(=O)(O)O`, the IC50 in experiment [1] is 0.038 µM; with Trypanosoma cruzi [2], over 50 µM; in experiment [3], 0.298 µM; in the experiment on Toxoplasma gondii, 6.33 µM.

Regarding `CC(C)NCC(P(=O)(O)O)P(=O)(O)O`, the IC50 in experiment [1] was 1.4 µM; in the experiment with Trypanosoma cruzi [2] it was over 50 µM; in experiment [3], 0.253 µM; in the experiment with Toxoplasma gondii, 69.8 µM.

Source of the values: ChEMBL document CHEMBL1143873, “Synthesis and biological evaluation of 2-alkylaminoethyl-1,1-bisphosphonic acids against Trypanosoma cruzi and Toxoplasma gondii targeting farnesyl diphosphate synthase” (Bioorg Med Chem, 2008).
